Test results: publication PMC2800230 (Nucleic Acids Research, 2009)
Entries after “also recorded” stand apart in the source; their conditions may differ. The star is where a group is joined. Biotin = O=C1N[C@H]2[C@H](CS[C@H]2CCCCC(=O)*)N1; Ahx = NCCCCCC(=O)O

How the values were obtained:
RAD51 = details: in contrast to BRC4; ref [20],[21],[39]; cited from earlier work
BRC4–RAD51 interaction = assay type: binding, human; details: competitive ELISA; comparison in words
How it was run: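 Solid-phase BRC4 peptide was bound by recombinant full-length human RAD51 in solution. The RAD51 was thrombin-cleaved overnight at 22°C from GST-RAD51 expressed in E. coli BL21, then dialysed into PBS. Wild-type or mutant biotinylated BRC peptides were added as soluble competitors. Absorbance is given as mean percentage (SEM) of triplicates, normalised to the positive control without soluble inhibitor.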

RAD51-dsDNA filament = assay: EMSA of RAD51 nucleoprotein filament formation on dsDNA; assay type: biochemical, human; details: RAD51 2 µM, result in words
How it was run: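 Untagged RAD51 (2 µM) was pre-incubated with BRC peptides at stated µM concentrations for 10 min on ice. Complexes were resolved on 0.5% agarose in TAE (50 mA, 4 h, 4°C) and phosphorimaged.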

mCherry-RAD51^WT = assay: Bio-BRC4 pull-down from DT40 whole-cell extract: mCherry-RAD51^WT; assay type: binding, human; details: lysates of untreated DT40 cells; streptavidin magnetic beads; western blot
How it was run: (§1)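 Lysates from untreated Rad51−/− DT40 cells (no doxycycline) expressing mCherry-tagged wild-type or mutant human RAD51 alongside wild-type HsRAD51Tet off were incubated with BRC4 peptide. The peptide carried an N-terminal biotin on a 6-aminohexanoic acid spacer and a C-terminal amide, was HPLC-purified to 95%, and was bound to streptavidin-coated magnetic beads. Captured RAD51 species were detected by SDS–PAGE and immunoblotting.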

[1] = tested on: mCherry-RAD51 RAD51^LL-EE; assay: Bio-BRC4 pull-down from DT40 whole-cell extract: mCherry-RAD51^LL-EE; assay type: binding, human; details: lysates of untreated DT40 cells also expressing HsRAD51^Tet off; western blot
How it was run: as §1

[2] = tested on: mCherry-RAD51 RAD51^LLRR-EEAA; assay: Bio-BRC4 pull-down from DT40 whole-cell extract: mCherry-RAD51^LLRR-EEAA; assay type: binding, human; details: lysates of untreated DT40 cells also expressing HsRAD51^Tet off; western blot
How it was run: as §1

[3] = biological target: T1, Recombinant full-length RAD51, cleaved from GST-RAD51 (human, UniProt Q06609 1-339); assay: ELISA
T1 sequence (looked up): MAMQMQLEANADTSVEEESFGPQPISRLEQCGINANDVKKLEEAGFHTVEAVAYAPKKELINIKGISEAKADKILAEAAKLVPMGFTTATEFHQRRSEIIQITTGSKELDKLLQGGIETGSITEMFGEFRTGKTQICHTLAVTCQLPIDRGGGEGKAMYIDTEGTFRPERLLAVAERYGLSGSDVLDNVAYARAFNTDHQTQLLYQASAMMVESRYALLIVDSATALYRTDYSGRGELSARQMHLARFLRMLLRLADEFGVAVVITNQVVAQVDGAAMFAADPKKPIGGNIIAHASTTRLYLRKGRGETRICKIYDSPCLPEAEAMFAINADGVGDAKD

[4] = biological target: T2, Untagged recombinant RAD51 (human, UniProt Q06609 1-339); assay: native gel or EMSA
T2 sequence (looked up): T1 sequence (looked up)

RAD51 (WT) = biological target: T3, RAD51 (WT) (Homo sapiens, UniProt Q06609 1-339); assay: streptavidin-bead pull-down
T3 chain: T1 sequence (looked up)

RAD51 R250A = RAD51 R250A (Homo sapiens, UniProt Q06609 1-339, R250A); assay: streptavidin-bead pull-down

IENSALAFYTSCSRKTSVSQTSLLEAKKWLREGIF [BRC5]
affinity for RAD51 among the human BRC repeats (RAD51): lowest affinity

KEPTLLGFHTASGKKVKVSQTSLLEAKKWLREGIF [BRC^45]
potency at competing the BRC4–RAD51 interaction relative to another peptide (BRC4–RAD51 interaction): more potent than BRC4
inhibition of complex (filament) formation at higher concentrations (RAD51-dsDNA filament): inhibits complex formation when present in higher amounts
permissive (super-shift) and inhibitory behaviours in the EMSA (RAD51-dsDNA filament): exhibits both behaviours; also recorded: Concentration dependent super-shift and subsequent inhibition of filament formation

KEPTLLGFHTASGKKVKIAKESLDKVKNLFDEKEQ [BRC4]
inhibition of complex (filament) formation at higher concentrations (RAD51-dsDNA filament): filament formation is prevented
pull-down of mCherry-RAD51^WT by Bio-BRC4 (mCherry-RAD51^WT): can also be pulled-down by Bio-BRC4
pull-down of mCherry-RAD51^LL-EE by Bio-BRC4 [1]: defective in binding to Bio-BRC4
pull-down of mCherry-RAD51^LLRR-EEAA by Bio-BRC4 [2]: defective in binding to Bio-BRC4

B1: BRC4 peptide (human BRCA2 BRC repeat 4, 35-mer) (peptide)
peptide: KEPTLLGFHTASGKKVKIAKESLDKVKNLFDEKEQ
modifications: N-terminal biotin attached through a 6-aminohexanoic acid spacer; C-terminal amide
binding result [3]: binds

B2: BRC^45 chimaeric peptide (N-terminal 17 residues of BRC4 and C-terminal 18 residues of BRC5) (peptide)
peptide: {Biotin-Ahx}-KEPTLLGFHTASGKKVKVSQTSLLEAKKWLREGIF-NH2
SMILES: CC[C@H](C)[C@H](NC(=O)CNC(=O)[C@H](CCC(=O)O)NC(=O)[C@H](CCCNC(=N)N)NC(=O)[C@H](CC(C)C)NC(=O)[C@H](Cc1c[nH]c2ccccc12)NC(=O)[C@H](CCCCN)NC(=O)[C@H](CCCCN)NC(=O)[C@H](C)NC(=O)[C@H](CCC(=O)O)NC(=O)[C@H](CC(C)C)NC(=O)[C@H](CC(C)C)NC(=O)[C@H](CO)NC(=O)[C@@H](NC(=O)[C@H](CCC(N)=O)NC(=O)[C@H](CO)NC(=O)[C@@H](NC(=O)[C@H](CCCCN)NC(=O)[C@@H](NC(=O)[C@H](CCCCN)NC(=O)[C@H](CCCCN)NC(=O)CNC(=O)[C@H](CO)NC(=O)[C@H](C)NC(=O)[C@@H](NC(=O)[C@H](Cc1c[nH]cn1)NC(=O)[C@H](Cc1ccccc1)NC(=O)CNC(=O)[C@H](CC(C)C)NC(=O)[C@H](CC(C)C)NC(=O)[C@@H](NC(=O)[C@@H]1CCCN1C(=O)[C@H](CCC(=O)O)NC(=O)[C@H](CCCCN)NC(=O)CCCCCNC(=O)CCCC[C@@H]1SC[C@@H]2NC(=O)N[C@@H]21)[C@@H](C)O)[C@@H](C)O)C(C)C)C(C)C)[C@@H](C)O)C(=O)N[C@@H](Cc1ccccc1)C(N)=O
binding result [3]: binds
binding result [4]: binds

B3: 60-mer ssDNA (ssDNA)
DNA: TACTGCCATTCTGTATCGCTTATCGAGTAGTTACCTGCCTAGCATTGCCACTCATAGCCT
binding result (RAD51 (WT)): binds
binding result (RAD51 R250A): binds

B4: 60-mer dsDNA (dsDNA)
DNA 1: B3 DNA
DNA 2: AGGCTATGAGTGGCAATGCTAGGCAGGTAACTACTCGATAAGCGATACAGAATGGCAGTA
binding result (RAD51 (WT)): binds
binding result (RAD51 R250A): binds
